The record followed here is paper PMC6487859 (Journal of the American Chemical Society, 2018).

The target of series [1] is T1, PKN3 (Homo sapiens, UniProt Q6P5Z2). As to the kind of experiment: target engagement pulldown, live HeLa S3 cells, THZ1-DTB. It is filed as cell-based. The conditions noted are these: 4 h, Western blot.
Series [2] has as its target T1, PKN3. As to the kind of experiment: in vitro PKN3 kinase assay. It is filed as biochemical. Conditions: for time-dependent inhibition of PKN3: fixed inhibitor concentration 1 μM, preincubation 0 to 120 min. Summed up:
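Enzyme was preincubated with test compound 30 min, then reacted 30 min at RT with 68 µM ATP plus 1 µCi [γ-32P]ATP. TCA stop, phosphocellulose capture, phosphoric-acid washes, scintillation counting. IC50 came from a 7-point dose-response. Time course used 1 µM compound with 0–120 min preincubation.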

In series [3] the test system is CDK12/13. The conditions noted are these: live HeLa S3 cells, 4 h; cyclin K as proxy.
Series [4] concerns the target T2, PRKCQ (Homo sapiens, UniProt Q04759). As to the kind of experiment: target engagement pulldown, live HeLa S3 cells, THZ1-DTB. The conditions noted are these: 4 h, Western blot. It is filed as cell-based.
The target in series [5] is T3, CDK7 (Homo sapiens, UniProt P50613). The description is as above. The format is cell-based. The conditions noted are these: 4 h, Western blot. A general note: In western blotting, separated proteins are transferred to a membrane and probed.
In series [6] the target is CDK12 (Homo sapiens, UniProt Q9NYV4). Briefly: CITe-Id, HeLa S3 lysates, THZ1-DTB. The conditions noted are these: competition with 2 μM THZ1-DTB. The format is binding. The method, boiled down:
(§1)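 Precleared on streptavidin resin 1 h at 4 °C, split four ways. DMSO or rising test-compound doses for 1 h at RT, then 2 µM desthiobiotin probe at 4 °C for 18 h. Urea denaturation, DTT/IAA, tryptic digest. Streptavidin-enriched probe peptides were iTRAQ-labelled for RP-SAX-RP LC–MS/MS. Slope of reporter ratios (vs DMSO) against concentration scored each cysteine. Hits exceeded 2 SD over the mean of 527 sites; biological replicates.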

For series [7], the target named is T1, PKN3. As to the kind of experiment: PKN3 in vitro phosphorylation of candidate substrate synthetic peptides. It is filed as biochemical. The conditions noted are these: pretreatment 1 μM for 30 min. Summed up: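 Recombinant PKN3 (25 ng) was preincubated with test compound at 1 μM for 30 min. Reactions ran 1 h at 37 °C and were stopped with 1% acetic acid. Peptides were desalted and read by MALDI TOF/TOF. Percent phosphorylation was inferred from the loss of unphosphorylated signal against a no-ATP control; four replicates.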

Series [8] concerns the target CDK13 (Homo sapiens, UniProt Q14004). Briefly: CITe-Id, HeLa S3 lysates, THZ1-DTB. It is filed as binding. Conditions: competition with 2 μM THZ1-DTB. Summed up: as §1
The target in series [9] is glycogen synthase kinase 3B (GSK3B) at C14 (Homo sapiens, UniProt P49841). As to the kind of experiment: CITe-Id, HeLa S3 lysates, THZ1-DTB. It is filed as binding. Conditions: competition with 2 μM THZ1-DTB. The method, boiled down: as §1
Series [10] deals with T2, PRKCQ. As to the kind of experiment: SelectScreen kinase assay. It is filed as biochemical. The conditions noted are these: 10-dose titration.
Series [11] addresses protein kinase C theta (PRKCQ) at C661 (Homo sapiens, UniProt Q04759). Briefly: CITe-Id, HeLa S3 lysates, THZ1-DTB. The conditions noted are these: competition with 2 μM THZ1-DTB. The format is binding. The method, boiled down:
as §1

In series [12] the target is PKN3 at C840 (Homo sapiens, UniProt Q6P5Z2). As to the kind of experiment: CITe-Id, HeLa S3 lysates, THZ1-DTB. The format is binding. The conditions noted are these: competition with 2 μM THZ1-DTB. The method, boiled down:
as §1

For series [13], the target named is T3, CDK7. Briefly: CITe-Id, HeLa S3 lysates, THZ1-DTB. It is filed as binding. The conditions noted are these: competition with 2 μM THZ1-DTB. The method, boiled down:
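Aliquots pretreated with DMSO or increasing test compound concentrations for 1 h at RT, then 2 μM desthiobiotin probe for 18 h at 4 °C. Denatured, reduced, alkylated, trypsin-digested; probe peptides streptavidin-enriched, iTRAQ-labelled, LC–MS/MS. Cysteine reporter ratios versus the DMSO channel were regressed against concentration, and the slope was taken as the dose response.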

Series [14] deals with cysteine residues across the proteome. Briefly: CITe-Id proteome-wide, HeLa S3 lysates. It is filed as binding, human. The method, boiled down: as §1
Series [15] concerns the target T4, CYP1B1 (Homo sapiens, UniProt Q16678).
T4 sequence (Q16678 1-543): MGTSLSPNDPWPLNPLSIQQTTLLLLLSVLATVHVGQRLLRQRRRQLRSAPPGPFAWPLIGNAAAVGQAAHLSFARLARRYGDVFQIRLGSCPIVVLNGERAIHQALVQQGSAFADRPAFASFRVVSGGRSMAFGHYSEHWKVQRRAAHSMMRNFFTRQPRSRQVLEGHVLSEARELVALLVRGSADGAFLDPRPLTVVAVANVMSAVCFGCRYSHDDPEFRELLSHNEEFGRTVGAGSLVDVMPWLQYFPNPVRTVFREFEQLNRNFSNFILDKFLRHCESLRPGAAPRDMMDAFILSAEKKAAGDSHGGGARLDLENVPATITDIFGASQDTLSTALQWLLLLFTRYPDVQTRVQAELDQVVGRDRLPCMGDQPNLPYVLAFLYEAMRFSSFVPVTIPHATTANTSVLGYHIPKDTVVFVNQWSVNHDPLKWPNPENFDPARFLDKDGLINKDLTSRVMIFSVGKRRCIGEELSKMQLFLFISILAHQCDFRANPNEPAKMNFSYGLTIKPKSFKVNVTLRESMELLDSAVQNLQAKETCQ
As to the kind of experiment: CITe-Id, HeLa S3 lysates, THZ1-DTB. It is filed as binding. The conditions noted are these: competition with 2 μM THZ1-DTB. The method, boiled down:
as §1

T1 sequence (Q6P5Z2 whole entry): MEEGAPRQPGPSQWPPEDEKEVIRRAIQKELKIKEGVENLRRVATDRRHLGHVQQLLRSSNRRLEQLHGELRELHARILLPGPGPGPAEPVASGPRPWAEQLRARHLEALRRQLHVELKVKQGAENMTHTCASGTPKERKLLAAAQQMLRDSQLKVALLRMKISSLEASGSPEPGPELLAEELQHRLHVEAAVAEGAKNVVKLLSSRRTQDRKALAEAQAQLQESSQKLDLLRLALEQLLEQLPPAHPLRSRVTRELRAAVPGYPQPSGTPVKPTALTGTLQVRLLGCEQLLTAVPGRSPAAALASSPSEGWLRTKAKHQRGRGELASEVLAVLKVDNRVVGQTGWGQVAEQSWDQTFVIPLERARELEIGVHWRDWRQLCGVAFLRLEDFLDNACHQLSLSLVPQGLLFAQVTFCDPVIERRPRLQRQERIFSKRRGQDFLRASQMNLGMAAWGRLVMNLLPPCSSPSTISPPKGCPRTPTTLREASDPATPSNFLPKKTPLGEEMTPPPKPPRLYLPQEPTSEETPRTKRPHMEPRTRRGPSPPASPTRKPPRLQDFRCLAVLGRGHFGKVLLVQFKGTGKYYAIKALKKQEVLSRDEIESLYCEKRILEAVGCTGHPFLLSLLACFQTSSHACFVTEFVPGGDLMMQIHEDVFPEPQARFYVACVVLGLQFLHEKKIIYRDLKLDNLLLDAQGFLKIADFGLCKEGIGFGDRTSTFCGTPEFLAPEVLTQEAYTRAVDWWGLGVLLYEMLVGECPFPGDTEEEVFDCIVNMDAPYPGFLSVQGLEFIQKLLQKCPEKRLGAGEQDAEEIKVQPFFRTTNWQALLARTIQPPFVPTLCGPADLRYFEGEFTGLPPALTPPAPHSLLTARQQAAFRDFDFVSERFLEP
T3 sequence (P50613 2-346 limits assumed): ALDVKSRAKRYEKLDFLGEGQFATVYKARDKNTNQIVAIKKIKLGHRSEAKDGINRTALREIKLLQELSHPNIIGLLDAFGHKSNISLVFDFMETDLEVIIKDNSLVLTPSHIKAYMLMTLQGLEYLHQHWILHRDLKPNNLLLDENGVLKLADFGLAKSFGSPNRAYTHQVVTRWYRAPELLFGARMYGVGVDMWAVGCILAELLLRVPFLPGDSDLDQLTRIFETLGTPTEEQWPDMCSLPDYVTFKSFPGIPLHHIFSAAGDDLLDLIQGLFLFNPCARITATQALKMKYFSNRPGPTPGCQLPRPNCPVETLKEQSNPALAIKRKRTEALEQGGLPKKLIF
T3 sequence (P51946 whole entry partner): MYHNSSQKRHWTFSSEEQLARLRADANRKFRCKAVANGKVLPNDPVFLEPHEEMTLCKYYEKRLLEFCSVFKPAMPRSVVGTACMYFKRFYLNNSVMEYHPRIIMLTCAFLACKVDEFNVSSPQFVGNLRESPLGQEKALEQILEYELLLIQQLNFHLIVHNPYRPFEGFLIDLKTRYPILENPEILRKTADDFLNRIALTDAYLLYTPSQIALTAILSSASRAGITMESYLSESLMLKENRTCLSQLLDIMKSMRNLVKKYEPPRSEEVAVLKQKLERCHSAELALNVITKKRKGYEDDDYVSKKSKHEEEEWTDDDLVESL
T3 sequence (P51948 whole entry partner): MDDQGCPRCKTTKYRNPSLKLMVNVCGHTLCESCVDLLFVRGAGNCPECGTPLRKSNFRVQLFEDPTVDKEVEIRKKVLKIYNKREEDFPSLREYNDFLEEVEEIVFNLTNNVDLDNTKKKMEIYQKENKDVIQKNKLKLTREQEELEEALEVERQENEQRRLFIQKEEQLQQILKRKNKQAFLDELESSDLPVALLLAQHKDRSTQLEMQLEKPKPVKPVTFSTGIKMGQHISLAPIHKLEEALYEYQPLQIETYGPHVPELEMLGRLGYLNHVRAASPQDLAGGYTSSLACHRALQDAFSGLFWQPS
Sequence of PKN3 at C840 (Q6P5Z2 whole entry): as the sequence (Q6P5Z2 whole entry) above
Sequence of glycogen synthase kinase 3B (GSK3B) at C14 (P49841 whole entry): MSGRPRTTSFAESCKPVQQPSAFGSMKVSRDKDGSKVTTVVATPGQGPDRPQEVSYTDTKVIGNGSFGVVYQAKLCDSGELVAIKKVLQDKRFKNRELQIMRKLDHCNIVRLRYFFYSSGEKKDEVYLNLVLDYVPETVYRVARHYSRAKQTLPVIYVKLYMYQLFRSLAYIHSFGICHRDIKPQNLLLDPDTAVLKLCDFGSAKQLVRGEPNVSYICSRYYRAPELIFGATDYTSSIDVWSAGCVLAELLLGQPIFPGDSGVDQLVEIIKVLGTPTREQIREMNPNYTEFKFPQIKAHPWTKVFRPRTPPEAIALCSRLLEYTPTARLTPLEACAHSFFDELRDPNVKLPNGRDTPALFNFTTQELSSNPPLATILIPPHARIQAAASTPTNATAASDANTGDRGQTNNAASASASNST
Sequence of protein kinase C theta (PRKCQ) at C661 (Q04759 whole entry): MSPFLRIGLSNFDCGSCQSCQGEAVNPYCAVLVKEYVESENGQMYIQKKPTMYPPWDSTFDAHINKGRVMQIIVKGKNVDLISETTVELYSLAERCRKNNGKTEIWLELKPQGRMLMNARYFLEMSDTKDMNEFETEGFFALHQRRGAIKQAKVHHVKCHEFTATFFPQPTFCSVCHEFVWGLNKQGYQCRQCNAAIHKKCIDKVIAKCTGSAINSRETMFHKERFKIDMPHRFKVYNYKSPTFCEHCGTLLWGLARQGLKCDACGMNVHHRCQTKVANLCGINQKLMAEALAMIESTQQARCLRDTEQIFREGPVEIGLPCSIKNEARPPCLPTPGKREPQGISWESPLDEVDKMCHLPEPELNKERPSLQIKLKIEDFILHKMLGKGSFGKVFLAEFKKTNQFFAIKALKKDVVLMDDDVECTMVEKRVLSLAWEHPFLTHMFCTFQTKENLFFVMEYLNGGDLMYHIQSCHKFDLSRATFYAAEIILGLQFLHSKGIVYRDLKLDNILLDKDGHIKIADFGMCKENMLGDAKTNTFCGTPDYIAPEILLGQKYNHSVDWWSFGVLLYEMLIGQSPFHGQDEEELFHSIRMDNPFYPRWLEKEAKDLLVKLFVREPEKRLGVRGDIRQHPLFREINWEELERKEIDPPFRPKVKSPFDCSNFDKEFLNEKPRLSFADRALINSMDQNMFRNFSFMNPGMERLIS
T2 sequence (Q04759 whole entry): as above

In the case of `CN(C)CCCC(=O)Nc1ccc(C(=O)Nc2cccc(Nc3ncc(Cl)c(-c4c[nH]c5ccccc45)n3)c2)cc1` [THZ1-R], the “competition for PKN3 against THZ1-DTB pulldown” value in [1] is recorded as “competed poorly”. Moreover, in series [2], the “time-dependent inhibition of PKN3” value is recorded as “did not show time-dependent inhibition”. In addition, the “potency against PKN3 relative to THZ1 (fold less potent)” value in series [2] (fixed time-point format) is reported as “more than 50 fold”. In series [3], the “competition for CDK12/13 against THZ1-DTB pulldown” value is on record as “competed poorly”. Moreover, the “competition for PRKCQ against THZ1-DTB pulldown” value in [4] is recorded as “competed poorly”. In addition, the “competition for CDK7 against THZ1-DTB pulldown” value in series [5] is given as “competed poorly”.
The term IC50 denotes the concentration that inhibits the measured activity by half. Take `CN(C)C/C=C/C(=O)Nc1ccc(C(=O)Nc2cccc(Nc3ncc(Cl)c(-c4c[nH]c5ccccc45)n3)c2)cc1` [THZ1]: in [6], the “competitive dose-response at CDK12 cysteine” value is reported as “dose-dependent competitive binding”. Also, in series [7], the “PKN3-mediated phosphorylation of EXOC2 (S432) peptide” value is listed as “partially blocked” and the “PKN3-mediated phosphorylation of LAD1 (S375) peptide” value is “partially blocked”. Further, the “competitive dose-response at CDK13 cysteine” value in [8] is reported as “dose-dependent competitive binding”. Besides, the “competitive dose-response at GSK3B C14” value in series [9] was “dose-dependent THZ1 competitive binding”. Further, the “potency against PRKCQ” value in series [10] is reported as “weak potency”. In series [11], the “competitive dose-response at PRKCQ C661” value is “dose-dependent THZ1 competitive binding”. Besides, in [2], the “time-dependent inhibition of PKN3” value was “time dependent”. Besides, in series [2] (read-out: IC50 against PKN3, fixed time-point format, 30 min preincubation), the IC50 turned out to be 72 nM. For the same compound, the “competitive dose-response at PKN3 C840” value in series [12] is reported as “dose-dependent THZ1 competitive binding”. Also, the “competitive dose-response at CDK7 cysteine” value in series [13] is listed as “dose-dependent competitive binding”. Moreover, the “competition for CDK7 against THZ1-DTB pulldown” value in series [5] is on record as “strong competition”. Further, the “number of cysteine residues with dose-dependent competitive binding” value in series [14] was “eight”.
Consider `CN(C)C/C=C/C(=O)Nc1ccc(C(=O)N2CCC[C@@H](Nc3ncc(Cl)c(-c4c[nH]c5ccccc45)n3)C2)cc1` [THZ531], for which, in series [9], the “competitive dose-response at GSK3B C14” value is “gaining some activity”. Moreover, in series [11], the “competitive dose-response at PRKCQ C661” value is on record as “little or no reactivity”. In addition, the “competitive dose-response at PKN3 C840” value in series [12] is given as “little or no reactivity”. Also, in series [15], the “competitive dose-response at CYP1B1” value is “little or no reactivity”.
